Active and inactive are the calls of the source. The rule behind the calls is not given here.
How the values were obtained:
[1] = system: MGC-803; test: Antiproliferative activity against human MGC-803 cells by MTT assay; format: functional, cell-based
Outline: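 They were seeded at 5×10⁴/well and cultured overnight, then exposed to compound for 24 h. MTT (5 mg/mL solution) was added for 4 h at 37 °C, formazan was dissolved in DMSO, and absorbance was read at 490 nm. Each experiment was run three times.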

[2] = target: Cellular tumor antigen p53 (Homo sapiens) (UniProt P04637); test: Induction of p53 cytoplasmic translocation in human MGC-803 cells at 5 uM measured after 24 hrs in presence of proteasome inhibitor MG132 by immunoprecipitation method; format: cell-based; conditions: filed as modulator, dose 10.0 µM, in the assay text read “at 10 uM” for “at 5 uM”
Chain of Cellular tumor antigen p53 (Homo sapiens) (P04637 whole entry, looked up): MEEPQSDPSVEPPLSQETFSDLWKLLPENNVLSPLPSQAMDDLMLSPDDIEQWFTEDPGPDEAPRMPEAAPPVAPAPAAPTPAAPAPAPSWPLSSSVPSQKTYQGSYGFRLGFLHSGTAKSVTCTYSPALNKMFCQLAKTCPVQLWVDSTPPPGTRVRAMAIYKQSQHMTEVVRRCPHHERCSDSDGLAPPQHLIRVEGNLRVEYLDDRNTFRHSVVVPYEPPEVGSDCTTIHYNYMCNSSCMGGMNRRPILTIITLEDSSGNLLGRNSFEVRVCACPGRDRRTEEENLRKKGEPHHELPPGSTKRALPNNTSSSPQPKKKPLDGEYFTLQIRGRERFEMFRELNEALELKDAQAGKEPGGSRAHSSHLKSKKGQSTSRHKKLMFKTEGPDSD
Outline: (§1)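 Cells pretreated with 0.05 μM MG132 for 1 h, then exposed to compound for 24 h. Proteins co-precipitated with anti-p53 antibody and detected by immunoblot.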

[3] = target: Exportin-1 (Homo sapiens) (UniProt O14980); test: Induction of CRM1 degradation in human HGC-27 cells assessed as reduction in CRM1 expression measured after 24 hrs by Western blot analysis; format: cell-based; conditions: dose 1.25-10 µM
Chain of Exportin-1 (Homo sapiens) (O14980 whole entry): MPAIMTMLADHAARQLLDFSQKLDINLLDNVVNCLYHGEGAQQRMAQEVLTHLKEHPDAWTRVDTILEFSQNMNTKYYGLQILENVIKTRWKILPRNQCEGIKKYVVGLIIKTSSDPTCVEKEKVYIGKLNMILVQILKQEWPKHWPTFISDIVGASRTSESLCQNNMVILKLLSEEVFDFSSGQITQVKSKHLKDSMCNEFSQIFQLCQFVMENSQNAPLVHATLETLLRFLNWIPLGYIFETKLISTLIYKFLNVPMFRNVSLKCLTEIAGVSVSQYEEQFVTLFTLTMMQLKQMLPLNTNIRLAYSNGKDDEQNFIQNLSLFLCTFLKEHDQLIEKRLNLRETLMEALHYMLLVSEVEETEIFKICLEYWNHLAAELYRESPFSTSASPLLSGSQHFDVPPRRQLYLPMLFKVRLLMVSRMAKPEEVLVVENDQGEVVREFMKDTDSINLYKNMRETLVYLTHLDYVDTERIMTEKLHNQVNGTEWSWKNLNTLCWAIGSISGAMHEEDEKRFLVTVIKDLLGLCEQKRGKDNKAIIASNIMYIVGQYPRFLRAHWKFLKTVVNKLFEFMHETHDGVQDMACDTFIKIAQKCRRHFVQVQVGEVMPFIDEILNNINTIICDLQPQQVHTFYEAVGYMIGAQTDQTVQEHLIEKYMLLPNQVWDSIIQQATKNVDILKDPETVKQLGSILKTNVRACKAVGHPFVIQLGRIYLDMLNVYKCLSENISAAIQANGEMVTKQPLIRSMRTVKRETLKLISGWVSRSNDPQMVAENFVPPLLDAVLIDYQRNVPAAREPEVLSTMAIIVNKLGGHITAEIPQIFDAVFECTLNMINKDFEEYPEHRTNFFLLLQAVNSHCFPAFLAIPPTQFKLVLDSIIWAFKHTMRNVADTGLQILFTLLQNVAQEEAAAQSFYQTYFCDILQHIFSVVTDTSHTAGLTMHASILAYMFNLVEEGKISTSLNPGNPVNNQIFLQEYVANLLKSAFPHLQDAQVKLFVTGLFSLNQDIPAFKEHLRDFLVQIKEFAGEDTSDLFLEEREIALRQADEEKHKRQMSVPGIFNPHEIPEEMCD

[4] = target: Exportin-1 (Homo sapiens) (UniProt O14980); test: Induction of CRM1 degradation in human MGC-803 cells assessed as reduction in CRM1 expression measured after 24 hrs by Western blot analysis; format: cell-based
[5] = target: Exportin-1 (Homo sapiens) (UniProt O14980); test: Induction of CRM1 degradation in human MGC-803 cells assessed as increase in p53 accumulation in nucleus at 10 uM measured after 6 hrs by DAPI staining based immunofluorescence assay; format: cell-based
Outline: (§2)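 MGC803 cells were exposed to 10 μM compound for 0 or 6 h. They were fixed in 4% paraformaldehyde for 30 min, permeabilized with 0.1% Triton X-100 for 10 min and blocked with 10% goat serum for 30 min. Staining used anti-Ranbp1 or anti-p53 (green) with DAPI nuclei, and nuclear localization was imaged by confocal microscopy.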

[6] = target: Exportin-1 (Homo sapiens) (UniProt O14980); test: Induction of CRM1 degradation in human MGC-803 cells assessed as increase in Ranbp1 accumulation in nucleus at 10 uM measured after 6 hrs by DAPI staining based immunofluorescence assay; format: cell-based; outline: as §2
[7] = target: Exportin-1 (Homo sapiens) (UniProt O14980); test: Induction of CRM1 degradation in human HGC-27 cells assessed as reduction in CRM1 expression at 5 uM measured after 24 hrs by Western blot analysis; format: cell-based
Outline: (§3)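 MGC803 and HGC27 cells were exposed to 5 μM compound for 24 h with or without 0.05 μM MG132. CRM1 protein was measured by Western blot on RIPA lysates, with BCA normalization, SDS-PAGE/PVDF transfer and ECL detection.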

[8] = target: Exportin-1 (Homo sapiens) (UniProt O14980); test: Induction of CRM1 degradation in human MGC-803 cells assessed as reduction in CRM1 expression at 5 uM measured after 24 hrs by Western blot analysis; format: cell-based; outline: as §3
[9] = target: Exportin-1 (Homo sapiens) (UniProt O14980); test: Induction of CRM1 degradation in human HGC-27 cells assessed as reduction in CRM1 expression at 5 uM measured after 24 hrs in presence of proteasome inhibitor MG132 by Western blot analysis; format: cell-based; outline: as §3
[10] = target: Exportin-1 (Homo sapiens) (UniProt O14980); test: Induction of CRM1 degradation in human MGC-803 cells assessed as reduction in CRM1 expression at 5 uM measured after 24 hrs in presence of proteasome inhibitor MG132 by Western blot analysis; format: cell-based; outline: as §3
[11] = target: Exportin-1 (Homo sapiens) (UniProt O14980); test: Induction of CRM1 degradation in human HGC-27 cells assessed as reduction in CRM1 expression at 5 uM measured after 24 hrs in presence of proteasome inhibitor bortezomib by Western blot analysis; format: cell-based
[12] = target: Exportin-1 (Homo sapiens) (UniProt O14980); test: Induction of CRM1 degradation in human MGC-803 cells assessed as reduction in CRM1 expression at 5 uM measured after 24 hrs in presence of proteasome inhibitor bortezomib by Western blot analysis; format: cell-based
[13] = target: Cellular tumor antigen p53 (Homo sapiens) (UniProt P04637); test: Induction of p53 cytoplasmic translocation in human MGC-803 cells assessed as increase in p53 bound BCL2 expression at 5 uM measured after 24 hrs in presence of proteasome inhibitor MG132 by immunoprecipitation method; format: cell-based; conditions: filed as modulator, dose 10.0 µM, in the assay text read “at 10 uM” for “at 5 uM”; outline: as §1
[14] = target: Cellular tumor antigen p53 (Homo sapiens) (UniProt P04637); test: Induction of p53 cytoplasmic translocation in human MGC-803 cells assessed as increase in p53 bound BCL-XL expression at 5 uM measured after 24 hrs in presence of proteasome inhibitor MG132 by immunoprecipitation method; format: cell-based; conditions: filed as modulator, dose 10.0 µM, in the assay text read “at 10 uM” for “at 5 uM”; outline: as §1
[15] = target: Cellular tumor antigen p53 (Homo sapiens) (UniProt P04637); test: Induction of p53 cytoplasmic translocation in human MGC-803 cells at 5 uM measured after 6 hrs in presence of proteasome inhibitor MG132 by DAPI staining based immunofluorescence assay; format: cell-based; conditions: filed as modulator, dose 10.0 µM, in the assay text read “at 10 uM” for “at 5 uM”
Outline: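 Cells pretreated ±0.05 μM MG132 for 1 h, then compound for 6 h. Fixed in 4% paraformaldehyde for 30 min, permeabilized with 0.1% Triton X-100 for 10 min, blocked with 10% normal goat serum for 30 min. Stained with p53 antibody (green) and DAPI nuclei, imaged by confocal microscopy.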

[16] = target: Cellular tumor antigen p53 (Homo sapiens) (UniProt P04637); test: Induction of p53 cytoplasmic translocation in human MGC-803 cells assessed as increase in p53 bound BCL2 expression at 10 uM measured after 6 hrs in presence of proteasome inhibitor MG132 by DAPI staining based immunofluorescence assay; conditions: filed as modulator
[17] = target: Cellular tumor antigen p53 (Homo sapiens) (UniProt P04637); test: Induction of p53 cytoplasmic translocation in human MGC-803 cells assessed as increase in p53 bound BCL-XL expression at 10 uM measured after 6 hrs in presence of proteasome inhibitor MG132 by DAPI staining based immunofluorescence assay; conditions: filed as modulator

Compound | IC50 [1] [µM] | Activity [2] | Activity [3] | Activity [4] | Activity [5] | Activity [6] | Activity [7] | Activity [8] | Activity [9] | Activity [10] | Activity [11] | Activity [12] | Activity [13] | Activity [14] | Activity [15] | Activity [16] | Activity [17]
O=c1[nH]cc(F)c(=O)[nH]1 [FLUOROURACIL] | 24.8 |  |  |  |  |  |  |  |  |  |  |  |  |  |  |  | 
Cc1ccc(C(C)C)c(OC[C@H]2CC=CC(=O)O2)c1 |  | Active | Dose-dependent effect | Dose-dependent effect | Active | Active | Active | Active | inactive | inactive | inactive | inactive | Active | Active | Active | Active | Active
O=C1C=CC[C@H](COc2ccc3c(c2)OCO3)O1 | 12 |  |  |  |  |  |  |  |  |  |  |  |  |  |  |  | 
